From ChEMBL document CHEMBL5113523, “Discovery of Cyclic Peptide Inhibitors Targeting PD-L1 for Cancer Immunotherapy” (J Med Chem, 2022) come the findings set out here.

Activity calls are given as the source filed them. Bridge positions count the residues as written; N and C are the ends. Peptide text beside a SMILES is read from it.

The nature of series [1]: Production against apoptosis in human PBMC cells cocultured with DU-145 cells assessed as increase in IFNgamma level in CD4+ T cell at 10 uM measured after 24 hrs by FACScalibur flow cytometry (reference value: 1.3%). Format: functional.
Series [2] has as its system CT26. Description: Antitumor activity against mouse CT26 cells implanted in BALB/c mouse syngeneic model at 0.5 mg/kg, ip administered daily starting from day 10 post inoculation and measured on day 18. Type of series: functional, organism-based. Particulars: time 9.0 day. The gist of the method: (§1)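 Balb/c mice (4 male + 4 female per group) implanted subcutaneously in right flank with ~1×10^6 CT26 cells; treatment began when tumors reached 200-250 mm3. Daily intraperitoneal dosing days 10–18, saline vehicle control group. Caliper volume = 1/2 × length × width2. TGI (%) = [1 − RTV treated/RTV control] × 100, RTV = day-18 volume / day-10 volume.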

The nature of series [3]: Stability of the compound in 50% human serum assessed as half life measured upto 200 mins by LC-MS/MS analysis. Format: ADME, cell-free. The gist of the method: (§2)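 Peptide incubated in 50% human serum at 37 °C. Aliquots taken at set time points up to 3 h and the intact peptide quantified by LC-MS/MS. Mean ± SD, n = 3.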
Series [4] relates to CT26. Description: Antitumor activity against mouse CT26 cells implanted in BALB/c mouse syngeneic model assessed as tumor growth inhibition at 0.5 mg/kg, ip administered daily starting from day 10 post inoculation and measured on day 18 (reference value: 0%). Type of series: functional. The following applies: CT26, 216 h, time 9 day, read-out: TGI. Put shortly: as §1
Series [5] has as its target Programmed cell death 1 ligand 1 (Homo sapiens) (UniProt Q9NZQ7). As to the kind of experiment: Binding affinity to PD-L1 overexpressing in human MDA-MB-231 cells at 25 to 100 nM incubated for 1 hr by flow cytometry analysis. Type of series: cell-based. The following applies: dose 25-100 nM. The gist of the method:
(§3)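 Cells detached with enzyme-free dissociation buffer, suspended in PBS at 1×10^6 cells/mL, incubated with Cy5-labelled peptide at various concentrations for 1 h at 37 °C under slow rotation. Cells spun at 300g for 10 min, washed, resuspended in PBS and read by flow cytometry. PD-L1 knockout MDA-MB-231 served as the negative cell line. Mean ± SD, n = 3.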
Background: In flow cytometry, cells or beads pass a laser one at a time.

The target in series [6] is Programmed cell death protein 1/Programmed cell death 1 ligand 1 (Mus musculus, UniProt Q9EP73). As to the kind of experiment: Inhibition of mouse recombinant PD-1/PD-L1 interaction preincubated with compound for 2 hrs followed by PD-1 protein addition and measured after 1.5 hrs by inhibitor screening ELISA assay pair kit method. Type of series: protein-complex assay. Put shortly: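 Plate-based ELISA. Mouse PD-L1 (100 ng) coated for 16 h at 4 °C, then blocked with 2% BSA for 1.5 h at 37 °C. Peptide added for 2 h at 37 °C, then biotinylated mouse PD-1 for 1.5 h. Detection with streptavidin-HRP and chromogenic substrate, stopped with 2N H2SO4; OD450 referenced to OD540. IC50 determined; mean ± SD, n = 3.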
(In general: An ELISA detects its analyte on a solid surface through an enzyme-linked reagent.)

In series [7] the target is T1, Programmed cell death protein 1/Programmed cell death 1 ligand 1 (Homo sapiens, UniProt Q9NZQ7). As to the kind of experiment: Inhibition of human PD-1/PD-L1 interaction by surface plasmon resonance analysis. Format: protein-complex assay. Put shortly:
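Competitive SPR with PD-1 immobilised on the chip. Various peptide concentrations were preincubated with human PD-L1 in running buffer, then injected. PD-L1 alone was injected as the control. Blocking was taken from the drop in SPR response relative to that control. Mean ± SD, n = 3.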

For series [8], the target named is Programmed cell death 1 ligand 1 (Homo sapiens) (UniProt Q9NZQ7). Description: Binding affinity to PD-L1 deficient in human MCF7 cells at 25 to 100 nM incubated for 1 hr by flow cytometry analysis. Format: cell-based. The following applies: dose 25-100 nM.
The species named for series [9] is Homo sapiens. Description: Antiproliferative activity against human DU-145 cells cocultured with PBMC cells at 10 uM incubated for 24 hrs by CellTiter-Glo luminescent cell viability assay. Type of series: functional, cell-based. (In general: ATP-based viability assays read luminescence as a measure of living cells.)
A short description of series [10]: Production against apoptosis in human PBMC cells cocultured with DU-145 cells assessed as increase in IFNgamma level in CD8+ T cell at 10 uM measured after 24 hrs by FACScalibur flow cytometry (reference value: 1.3%). Format: functional.
The target of series [11] is Programmed cell death 1 ligand 1 (Homo sapiens) (UniProt Q9NZQ7). As to the kind of experiment: Binding affinity to PD-L1 overexpressing in human DU-145 cells at 25 to 100 nM incubated for 1 hr by flow cytometry analysis. Particulars: dose 25-100 nM. Type of series: cell-based. The gist of the method:
as §3

Series [12] in a line: Toxicity in BALB/c syngenic mouse bearing CT26 cells assessed as improvement in animal survival at 0.5 mg/kg, ip administered daily starting from day 10 post inoculation and measured on day 18. Type of series: organism-based. The following applies: in vivo, 216 h, time 9 day. The gist of the method: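 Male and female Balb/c mice (4 of each per group) with about 1×10^6 CT26 cells implanted subcutaneously in the right flank. Grouped when tumours reached 200-250 mm3. Dosed 0.5 mg/kg i.p. daily from day 10 to day 18; saline i.p. as negative control. Caliper volume = 1/2 × length × width². Survival curves recorded.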

A short description of series [13]: Production against apoptosis in human PBMC cells cocultured with DU-145 cells assessed as reduction in apoptosis of T cells at 10 uM measured after 24 hrs by annexin V-FITC/PI staining based FACScalibur flow cytometry (reference value: 24.5%). Format: functional. Also noted: scale not given: the % may be the effect or the level left.
Series [14] addresses T1, Programmed cell death protein 1/Programmed cell death 1 ligand 1. As to the kind of experiment: Inhibition of human recombinant PD-1/PD-L1 interaction preincubated with compound for 2 hrs followed by PD-1 protein addition and measured after 1.5 hrs by inhibitor screening ELISA assay pair kit method. Type of series: protein-complex assay. Put shortly: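 Plates coated with 100 ng recombinant human PD-L1 at 4°C for 16 h, washed with PBS pH 7.2-7.4, then blocked with 2% BSA for 1.5 h at 37°C. Peptides added at set concentrations for 2 h at 37°C, then biotinylated PD-1 for 1.5 h. Detection with streptavidin-HRP and chromogenic substrate, stopped with 2N H2SO4. A450 referenced to 540 nm. Mean ± SD, n = 3.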

Series [15] is described as follows: Stability of the compound in human serum assessed as compound remaining measured after 3 hrs by LC-MS/MS analysis relative to control. Type of series: ADME, cell-free. Particulars: read-out: Stability. The gist of the method: as §2
Series [16] can be described thus: Stability of the compound in human serum assessed as drug degradation measured after 3 hrs by LC-MS/MS analysis. Format: ADME, cell-free. Put shortly: as §2

Chain of Programmed cell death protein 1/Programmed cell death 1 ligand 1 (Mus musculus, UniProt Q9EP73) (Q9EP73 whole entry): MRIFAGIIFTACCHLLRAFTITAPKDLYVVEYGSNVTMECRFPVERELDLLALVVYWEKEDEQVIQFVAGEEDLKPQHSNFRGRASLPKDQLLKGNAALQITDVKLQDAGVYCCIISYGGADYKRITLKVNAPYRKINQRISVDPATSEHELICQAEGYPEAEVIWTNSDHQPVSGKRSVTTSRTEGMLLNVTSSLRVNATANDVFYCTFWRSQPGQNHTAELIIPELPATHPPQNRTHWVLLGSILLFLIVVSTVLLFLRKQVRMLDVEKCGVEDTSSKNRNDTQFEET
Chain of Programmed cell death protein 1/Programmed cell death 1 ligand 1 (Mus musculus, UniProt Q9EP73) (Q02242 whole entry, further chain): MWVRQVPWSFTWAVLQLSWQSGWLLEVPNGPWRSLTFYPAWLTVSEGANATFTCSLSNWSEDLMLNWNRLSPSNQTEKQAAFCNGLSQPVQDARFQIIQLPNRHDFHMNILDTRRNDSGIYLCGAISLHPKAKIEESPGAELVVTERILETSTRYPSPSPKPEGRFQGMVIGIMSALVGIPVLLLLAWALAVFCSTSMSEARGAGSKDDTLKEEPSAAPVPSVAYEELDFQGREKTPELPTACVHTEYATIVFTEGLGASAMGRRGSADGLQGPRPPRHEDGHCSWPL
Chain of Programmed cell death 1 ligand 1 (Homo sapiens) (Q9NZQ7 whole entry): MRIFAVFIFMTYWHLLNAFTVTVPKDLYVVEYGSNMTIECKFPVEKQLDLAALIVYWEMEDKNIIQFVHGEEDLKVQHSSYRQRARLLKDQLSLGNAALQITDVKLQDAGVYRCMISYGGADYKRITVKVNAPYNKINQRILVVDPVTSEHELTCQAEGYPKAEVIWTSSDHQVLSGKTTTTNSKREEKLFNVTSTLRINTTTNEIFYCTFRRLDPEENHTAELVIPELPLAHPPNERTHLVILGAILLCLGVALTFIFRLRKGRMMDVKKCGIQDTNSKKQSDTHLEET
T1 sequence (Q15116 whole entry): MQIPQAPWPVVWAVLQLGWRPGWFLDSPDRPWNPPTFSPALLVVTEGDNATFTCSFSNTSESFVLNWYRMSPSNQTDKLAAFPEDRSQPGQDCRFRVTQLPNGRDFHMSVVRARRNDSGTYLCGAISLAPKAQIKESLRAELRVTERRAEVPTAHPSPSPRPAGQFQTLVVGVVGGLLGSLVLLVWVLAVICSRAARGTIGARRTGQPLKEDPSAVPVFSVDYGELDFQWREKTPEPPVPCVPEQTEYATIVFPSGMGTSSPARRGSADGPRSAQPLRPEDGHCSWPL
T1 sequence (Q9NZQ7 whole entry): as the sequence (Q9NZQ7 whole entry) above

In the case of `CC(=O)N[C@H]1CSSC[C@@H](C(=O)N[C@@H](Cc2c[nH]c3ccccc23)C(=O)N[C@@H](CC(N)=O)C(=O)N[C@@H](CC(C)C)C(=O)N[C@@H](CC(N)=O)C(=O)N[C@H](C(N)=O)[C@@H](C)O)NC(=O)[C@H](Cc2ccc(O)cc2)NC(=O)[C@H](Cc2ccc(O)cc2)NC(=O)[C@H](CO)NC(=O)[C@H](CCCNC(=N)N)NC(=O)[C@H](Cc2c[nH]cn2)NC1=O` (Ac-CHRSYYCWNLNT-NH2; disulfide 1-7), the Activity in series [1] is on record as 1.3%; in [10], 1.5%; in series [12], “Toxic”; in series [13], 10.6%. In addition, the result in series [2], in series [5], in series [8], in series [9] and in [11] was Active. For the same compound, in series [3], the half-life – broadly, the time needed for the level to fall by half in the phase considered – is 70.8 min. Also, in [4], the inhibition in vivo at 0.5 mg/kg was found to be 33%. Besides, the half-inhibitory concentration (IC50) (in general, the concentration needed to halve the response being measured) in series [6] is 464 nM; in series [7] it was 143 nM; in series [14], 440 nM. Moreover, in series [15], the remaining at 3 h turned out to be 25%.

For the compound `CC(=O)N[C@H]1CSSC[C@@H](C(N)=O)NC(=O)[C@H](CC(N)=O)NC(=O)[C@H](CC(C)C)NC(=O)[C@H](CC(N)=O)NC(=O)[C@H](Cc2c[nH]c3ccccc23)NC(=O)[C@H]([C@@H](C)O)NC(=O)[C@H](Cc2ccc(O)cc2)NC(=O)[C@H](Cc2ccc(O)cc2)NC(=O)[C@H](CO)NC(=O)[C@H](CCCNC(=N)N)NC(=O)[C@H](Cc2c[nH]cn2)NC1=O` (Ac-CHRSYYTWNLNC-NH2; disulfide 1-12), the Activity in series [1] is 1.5%; in series [10] it was 1.7%; in series [12], “Toxic”; in [13] it was 12.2%. Besides, the outcome in [2], in [5], in [8], in series [9] and in series [11] was Active. In series [3], the half-life is 38.1 min. Also, the inhibition in vivo at 0.5 mg/kg in series [4] worked out at 60.6%. Moreover, the values for the half-maximal inhibitory concentration (IC50) in [6], in series [7] and in series [14] were 552 nM, 119 nM and 180 nM, respectively.

Regarding H-WHRSYYTWNLNT-OH, the Activity in series [1] was 1.5%; in series [10], 1.4%; in series [12], “Non-Toxic”; in series [13] it was 14.5%. For the same compound, the inhibition in vivo at 0.5 mg/kg in series [4] was determined as 16.3%. For the same compound, the Drug degradation result in [16] is “Active”. Moreover, the result in series [5], in [8] and in series [11] was Active. Also, the IC50 in series [6] amounted to 4280 nM.
